The record followed here is ChEMBL document CHEMBL1135484, “Structural features of azidopyridinyl neonicotinoid probes conferring high affinity and selectivity for mammalian alpha4beta2 and Drosophila nicotinic receptors” (J Med Chem, 2002).

One test concerns Drosophila melanogaster. The experiment in a line: Selectivity ratio of Ki of Nicotinic acetylcholine receptor of Drosophila to Nicotinic acetylcholine receptor alpha4-beta2.
Test [1] can be described thus: Potency to displace [3H]IMI binding to Nicotinic acetylcholine receptor from Drosophila head membranes. Details: species or system Drosophila melanogaster. The procedure, abridged: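 Drosophila head membranes as receptor source, competition against [3H]IMI binding; IC50 (concentration giving 50% inhibition of specific binding) fitted by iterative nonlinear least-squares regression.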

The target of test [2] is Neuronal acetylcholine receptor; alpha4/beta2. The test can be described thus: Potency to displace [3H]nicotine binding to Nicotinic acetylcholine receptor alpha4-beta2 immuno-isolated from M10 cells. It counts as cell-based, Gallus gallus.

The Ki is a dissociation constant, usually derived from enzyme kinetics or from competition with a known ligand. High values mean a looser hold on the target, low ones a stronger hold on the target. Take `[N-]=[N+]=Nc1cc(CN2CCN/C2=N\[N+](=O)[O-])cnc1Cl` [5-AZIDOIMIDACLOPRID]: in the test on Drosophila melanogaster, the Selectivity came out at 14. For the same molecule, in test [1], the affinity corresponds to a Ki of 24 nM.

Consider `[N-]=[N+]=Nc1ccncc1Cn1ccsc1=N`, for which the Selectivity in the test on Drosophila melanogaster was 36. For the same molecule, the values for the Ki in test [2] and in test [1] were 820 nM and 30000 nM, respectively.

Take `[N-]=[N+]=Nc1cc(Cn2ccs/c2=N\[N+](=O)[O-])cnc1Cl`: the Selectivity with Drosophila melanogaster came to 44. In addition, the values for the inhibitory constant (Ki) in test [2] and in test [1] were 170 nM and 3.9 nM, respectively.

In test [2], `[N-]=[N+]=Nc1cc(CN2CCNC2=N[N+](=O)[O-])cnc1Cl` [5-AZIDOIMIDACLOPRID] registered a Ki of 340 nM.

With `N=c1sccn1Cc1ccc(Cl)nc1`, the Selectivity with Drosophila melanogaster worked out at 256. Further, the inhibitory constant (Ki) in test [2] came out at 0.39 nM; in test [1], 100 nM.

Consider `O=[N+]([O-])/N=c1\sccn1Cc1ccc(Cl)nc1`, for which the Selectivity in the test with Drosophila melanogaster was found to be 486. Besides, the Ki was determined as 170 nM in test [2] and 0.35 nM in test [1].

As for `[N-]=[N+]=Nc1cc(Cn2ccnc2N[N+](=O)[O-])cnc1Cl`, the Selectivity in the test on Drosophila melanogaster is 23. For the same molecule, the Ki in test [2] is 300 nM; in test [1], 13 nM.

In the case of `[N-]=[N+]=Nc1cncc(Cn2ccsc2=N)c1`, the Selectivity in the test with Drosophila melanogaster is 867. The Ki in test [2] amounted to 8.3 nM; in test [1], 7200 nM.

On to `O=[N+]([O-])NC1=NCCN1Cc1ccc(Cl)nc1` [IMIDACLOPRID], for which the Ki in test [2] is 720 nM.

As to `N=C1NCCN1Cc1ccc(Cl)nc1` [DESNITROIMIDACLOPRID], the Selectivity with Drosophila melanogaster came to 364. The Ki in test [2] was 2.2 nM; in test [1], 800 nM.

For the molecule `[N-]=[N+]=Nc1ccncc1Cn1ccnc1N[N+](=O)[O-]`, the Selectivity in the test with Drosophila melanogaster worked out at 27. Further, the Ki came to 95800 nM in test [2] and 3600 nM in test [1].

On to `[N-]=[N+]=Nc1cc(Cn2ccsc2=N)cnc1Cl`, for which, in the test with Drosophila melanogaster, the Selectivity was 1600. Further, the figures for the Ki in test [2] and in test [1] were 0.47 nM and 750 nM, respectively.

For `[N-]=[N+]=Nc1cc(CN2CCN=C2N)cnc1Cl`, the Selectivity in the test on Drosophila melanogaster was determined as 2190. Moreover, the Ki in test [2] stood at 2.6 nM; in test [1], 5700 nM.

`[N-]=[N+]=Nc1cc(Cl)ncc1Cn1ccnc1N[N+](=O)[O-]`: in the test with Drosophila melanogaster, the Selectivity amounted to 37. In addition, the Ki is 16900 nM in test [2] and 460 nM in test [1].

As to `N#C/N=c1\sccn1Cc1cnc(Cl)c(N=[N+]=[N-])c1`, the Selectivity in the test on Drosophila melanogaster came out at 4.3. In addition, the Ki in test [2] worked out at 120 nM; in test [1] it was 28 nM.

On to `[N-]=[N+]=Nc1cncc(Cn2ccnc2N[N+](=O)[O-])c1`, for which the Selectivity in the test on Drosophila melanogaster was found to be 10. Also, the Ki in test [2] was 5400 nM; in test [1], 540 nM.

As for `O=[N+]([O-])Nc1nccn1Cc1ccc(Cl)nc1` [DEHYDROIMIDACLOPRID], in the test with Drosophila melanogaster, the Selectivity turned out to be 553. For the same molecule, the Ki in test [2] came out at 470 nM; in test [1] it was 0.85 nM.

Take `[N-]=[N+]=Nc1cc(Cl)ncc1Cn1ccsc1=N`: the Selectivity in the test on Drosophila melanogaster was 29. In addition, the Ki was 110 nM in test [2] and 3200 nM in test [1].

On to `N#C/N=c1\sccn1Cc1ccc(Cl)nc1` [THIACLOPRID OLEFIN], for which the Selectivity in the test on Drosophila melanogaster was 86. Moreover, the Ki in test [2] is 120 nM; in test [1], 1.4 nM.

For the molecule `O=[N+]([O-])/N=C1\NCCN1Cc1ccc(Cl)nc1` [IMIDACLOPRID], the Selectivity in the test with Drosophila melanogaster was determined as 327. The Ki in test [1] is 2.2 nM.

For `CN1CCC[C@H]1c1cccnc1` [NICOTINE], the Ki in test [1] was 2000 nM.

In turn, `Clc1ccc(C2CC3CCC2N3)cn1` (stereo unspecified) [EPIBATIDINE] yielded a Ki in test [1] of 220 nM.
